# This is a sample that favours compounds with a hit; in the whole collection about 2.1% have one here.
# UBC9 SUMO inh: SUMOylation inhibition; P63279; inhibition, % at 35 µM; 0.36% of 290,000 active; HTRF SUMOylation assay, SAE1/SAE2 + UBC9, in vitro; in the data active = inhibition above about 50%, passing the limit was not always enough
# Target sequence (P63279 whole entry, looked up): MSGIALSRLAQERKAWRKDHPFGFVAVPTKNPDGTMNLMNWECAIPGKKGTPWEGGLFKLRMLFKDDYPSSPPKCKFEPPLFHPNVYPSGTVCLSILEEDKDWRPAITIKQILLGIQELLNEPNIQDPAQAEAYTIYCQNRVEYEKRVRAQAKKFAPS
# VIM-2 inhibitor: inhibitors of Pseudomonas aeruginosa VIM-2 metallo-beta-lactamase; purified VIM-2, nitrocefin hydrolysis, epi-absorbance fluorescence; inhibition, % at 5.6 µM; 0.89% of 290,000 active; AID 1527;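 active = inhibition above the mean of all tested compounds plus 3 SD, cutoff set per screening run, cut at about 7.5% in these data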;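 also: red hydrolysis product quenches plate fluorescence so inhibitors raise well fluorescence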
# IMP-1 inhibitor: blocks Pseudomonas aeruginosa IMP-1 metallo-beta-lactamase. AID 1556. 0.45% of 290,000 active. purified IMP-1, nitrocefin hydrolysis, epi-absorbance fluorescence. inhibition, % at 5.6 µM;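 active = inhibition above the mean plus 3 SD of all compounds in the same screening run, cut at about 4.5% in these data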
#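 System: Purified recombinant IMP-1 metallo-beta-lactamase enzyme | Measured by: Fluorescence quenching readout, ex 480/em 530 nm | Replication: Singlicate | Incubation: 15 min preincubation plus 25 min reaction at 25 °C | Evaluation: Percent inhibition from optical density relative to buffer-blank wells | Benchmarks: DMSO with and without IMP-1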
# NS3 helicase inh: HCV NS3 helicase inhibition. NS3 helicase DNA unwinding, Cy5 molecular beacon fluorescence. inhibition, % at 10.9 µM. 0.56% of 290,000 active;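 active = inhibition above the mean of all tested compounds plus 3 SD, set per campaign, cut at about 35% in these data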
#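 Measured by: Cy5 fluorescence, 0 and 60 min reads / Assay system: NS3 helicase fragment of HCV / Control set: low DMSO, high thioflavine S at 110 µM / Times: 1 h reaction at 25 °C, ATP-initiated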
# FID counter: counter-screen for HCV NS3 helicase inhibitors: DNA intercalator displacement. DNA fluorescent intercalator displacement, fluorescence. inhibition, % at 7.9 µM. 0.17% of 290,000 active; in the data active = inhibition above about 37%;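 also: higher means more ethidium bromide displaced from hairpin DNA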
# A number is an active result; – = inactive.
SMILES,UBC9 SUMO inh,VIM-2 inhibitor,IMP-1 inhibitor,NS3 helicase inh,FID counter
Cc1ccc(C)c(NC(=S)Nc2cccc3cnccc23)c1,–,10.9,–,–,–
CCN(CC)C(=O)COc1ccc2oc(-c3ccco3)cc(=O)c2c1,53,–,–,–,–
COc1ccc(S(=O)(=O)N2CCCC(C(=O)NCc3ccccc3)C2)cc1 (stereo not given),–,–,–,–,–
CCN(CC(=O)Nc1ccccc1OC)C(=O)COc1ccc2ccccc2c1,–,–,–,–,–
CNC[C@H](CC1CCCCC1)NC[C@H](CO)NCC1(c2ccccc2)CC1,–,–,–,–,–
COc1ccc(S(=O)(=O)c2snnc2C)cc1,–,–,–,–,–
Cn1c(OCc2cccnc2)nc2c1c(=O)n(Cc1ccccc1)c(=O)n2C,–,8.7,–,–,–
O=C1/C(=C/C=C/c2ccccc2)Oc2c1ccc(O)c2CN1CCN(CCO)CC1,–,–,–,–,–
CO[C@H]1C=CO[C@@]2(C)Oc3c(C)c(O)c4c(O)c(c(C=NN5CCN(C6CCCC6)CC5)c(O)c4c3C2=O)NC(=O)C(C)=CC=C[C@H](C)[C@H](O)[C@@H](C)[C@@H](O)[C@@H](C)[C@H](OC(C)=O)[C@@H]1C,52,–,–,–,–
CCOC(=O)N1CCN(C(=O)CN(C)S(=O)(=O)c2ccc(OCC)cc2)CC1,–,–,–,–,–
CCOC(=O)c1cnc2c(cnn2C)c1NCc1ccc(OC)cc1,–,–,–,–,–
CCCN1CCc2c(sc(NC(=O)c3ccc(S(=O)(=O)N(C)c4ccccc4)cc3)c2C(=O)NC)C1,–,–,9.6,–,44.4
COCC(=O)Nc1sc2c(c1C(=O)OC)CCCC2,–,–,–,–,–
O=C(CNC(=O)c1cccc(Cl)c1)N/N=C/C=C/c1ccccc1,–,–,–,–,–
COc1ccc(CC(=O)NNC(=S)NCC2CC2)cc1OC,–,–,–,–,–
Cc1ccc2ccccc2[n+]1CCCS(=O)(=O)[O-],–,–,–,–,–
NC(=O)CCn1c(C(=O)c2cccc([N+](=O)[O-])c2)c2ccccc2[n+]1[O-],–,–,–,–,–
Oc1ccc(/C=N/Nc2nn3cnnc3c3ccccc23)cc1,–,8.8,–,–,–
O=C(O)COc1ccc(/C=N/NC(=O)c2ccc(-c3csc(Nc4ccc(Cl)cc4)n3)cc2)cc1,86.0,–,–,–,–
O=C(COC(=O)CCN1C(=O)/C(=C\C=C\c2ccccc2)SC1=S)Nc1ccc(Br)cc1,–,–,5.5,–,–
Cc1ccc(C(=O)Cn2c(=N)n(N)c3ccccc32)cc1,–,–,–,–,–
Cc1ccc(S(=O)(=O)NCC(=O)NCC(=O)N(C)Cc2ccc3ccccc3c2)cc1C,–,–,–,–,–
CCCCCOc1ccc(C(=O)CCC(=O)Nc2ccc(NC(C)=O)cc2)cc1,–,–,–,–,–
c1ccc(-c2nc(N3CCCCCC3)c3ccccc3n2)nc1,–,–,5.8,–,–
O=C(Oc1cccccc1=O)c1ccccc1,–,–,–,–,–
SMILES,UBC9 SUMO inh,VIM-2 inhibitor,IMP-1 inhibitor,NS3 helicase inh,FID counter
CC1(C)Oc2ccc3ccc(=O)oc3c2-c2cn[nH]c21,–,8.0,–,–,–
O=C(NCC(=O)N1CCN(c2ccccc2)CC1)c1ccc(Br)o1,–,–,–,–,–
CCOC(=O)C1(CC)NC(c2ccc(OC)c(OC)c2)C2C(=O)N(c3cccc(C(C)=O)c3)C(=O)C21 (stereo not given),–,–,–,–,–
Cc1ccc(C)c(NC(=S)Nc2cccnc2)c1,–,–,–,–,–
c1ccc2c(c1)nc(N1CCCCC1)c1ccccc12,–,–,–,–,–
NC(=O)CCn1c(C(=O)c2cc(Cl)c(N)c(Cl)c2)c2ccccc2[n+]1[O-],–,7.8,–,–,–
CCOC(=O)c1nn(-c2ccc(F)cc2)cc1O,–,–,–,–,–
CN(C)CCCNCCCNC(=O)/C=N/O,–,–,4.6,–,–
C=CCCC(=O)Nc1nc(C)c(-c2csc(Nc3cccc(OC)c3)n2)s1,–,–,–,–,–
CC(C)COC(=O)c1cc(-c2ccc(/C=N/n3cnnc3)o2)ccc1Cl,–,–,–,–,–
CC1Cc2nc(SCC(=O)N3CCN(c4ccccc4)CC3)n(CCc3ccccc3)c(=O)c2S1 (stereo not given),–,–,–,–,–
CC(=O)N1CC(=O)N=C1SCC(=O)Nc1nc(-c2ccccc2)c(-c2ccccc2)s1,–,–,–,–,–
COC(=O)c1c(NC(=O)C(=O)N2CCOCC2)sc2c1CCCC2,–,–,–,–,–
Cc1cccn2c(=O)c3cc(C(=O)NCCN4CCOCC4)c(=N)n(CCCN4CCOCC4)c3nc12,–,–,–,–,79
COc1ccc(Nc2cc(C)nc3c(C)cccc23)cc1OC,–,10.2,–,–,–
O=C(O)c1ccc2c(c1)C(=O)N(c1cccc(-c3nc4ccccc4s3)c1)C2=O,70,–,–,–,–
COc1ccc(CCN2C(=O)NC(NS(=O)(=O)c3ccccc3)(C(F)(F)F)C2=O)cc1OC (stereo not given),–,–,–,–,–
c1ccc2c(N3CCCCC3)nc(N3CCCC3)nc2c1,–,10.8,–,–,–
CN1CCCC(CC2Oc3ccccc3Sc3ccccc32)C1 (stereo not given),–,–,–,–,–
NS(=O)(=O)c1ccc(S(=O)(=O)N(Cc2ccccc2F)CC2CCCO2)cc1 (stereo not given),–,–,5.0,–,–
CCc1ccccc1NC(=S)N1CCCCCC1,–,–,–,–,–
CN(C)S(=O)(=O)c1cccc(NC(=O)CSc2cccc3cccnc23)c1,–,–,–,–,–
CCCc1c(CC)c(=N)c2ccccc2n1C,–,–,8.8,–,–
COc1ccc(CNc2c(C(=O)O)cnc3c2cnn3C)cc1,–,9.9,–,–,–
COc1cc(/C=N/Nc2nn3cnnc3c3ccccc23)ccc1O,–,–,–,–,–
SMILES,UBC9 SUMO inh,VIM-2 inhibitor,IMP-1 inhibitor,NS3 helicase inh,FID counter
O=C(CCn1c(=O)c2cccn2c2cccnc21)NCc1cccc(Cl)c1,–,–,21.5,–,–
CCn1c(SCC(=O)N2CCN(c3ccccc3)CC2)nc2c(c1=O)SC(C)C2 (stereo not given),–,–,4.9,–,–
CN(C)c1ccnc2sc3c(NCC(O)CO)ncnc3c12 (stereo not given),–,8.3,–,–,–
Cn1c(-c2ccc3c(c2)OCO3)c(C(=O)O)c(=O)c2ccccc21,–,10.7,–,–,–
CCCCc1cc(=O)oc2cc(C)cc(OC(C)C(=O)NCc3cccnc3)c12 (stereo not given),–,–,–,–,–
COc1ccc(N=Nc2n(C)c3ccccc3[n+]2C)cc1,–,–,–,–,–
CCN(CC)S(=O)(=O)c1cccc(C(=O)N/N=C/c2cccc(O)c2O)c1,–,–,–,46,–
COc1ccccc1/C=C/C=C1\Oc2c(ccc(O)c2CN2CCN(CCO)CC2)C1=O,–,–,27,–,–
